We go through two molecules from ChEMBL document CHEMBL4334464, “From Phenylthiazoles to Phenylpyrazoles: Broadening the Antibacterial Spectrum toward Carbapenem-Resistant Bacteria” (J Med Chem, 2019).

A value given as a limit tells only on which side of the number the result lay.

Format in all cases: functional
In assay [1] the test system is Staphylococcus aureus. The experiment in a line: Antibacterial activity against methicillin-resistant Staphylococcus aureus NRS123-USA400 clinical isolates assessed as ratio of MIC after and before 1 serial passages by broth microdilution assay. In short, it runs like this: (§1)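 MRSA USA400 was serially passaged over a 14-day period in the presence of each compound or control antibiotic. MIC was determined by broth microdilution after each passage. A four-fold rise in MIC was taken as a sign of resistance.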

Assay [2] has as its system Staphylococcus aureus. Nature of the assay: Antibacterial activity against methicillin-resistant Staphylococcus aureus NRS123-USA400 clinical isolates assessed as ratio of MIC after and before 13 serial passages by broth microdilution assay. A digest of the protocol:
as §1
For orientation: Broth dilution looks for growth in wells or tubes with falling amounts of substance.

The next assay has as its system Pseudomonas aeruginosa. The experiment in a line: Antibacterial activity against Pseudomonas aeruginosa ATCC 15442 clinical isolates after 18 to 20 hrs in aerobic condition by CLSI-based broth microdilution assay.
Assay [3] has as its system Salmonella enteritidis. Nature of the assay: Antibacterial activity against Salmonella enteritidis ATCC 13076 clinical isolates after 18 to 20 hrs in aerobic condition by CLSI-based broth microdilution assay. Particulars: Salmonella enterica subsp. enterica serovar Enteritidis.
For assay [4], the system named is Acinetobacter baumannii. Nature of the assay: Antibacterial activity against Acinetobacter baumannii NR 17786 clinical isolates after 18 to 20 hrs in aerobic condition by CLSI-based broth microdilution assay.
In assay [5] the test system is Acinetobacter baumannii. Nature of the assay: Antibacterial activity against Acinetobacter baumannii ATCC BAA 1141 clinical isolates after 18 to 20 hrs in aerobic condition by CLSI-based broth microdilution assay.
In assay [6] the test system is Escherichia coli. Nature of the assay: Antibacterial activity against Escherichia coli ATCC 25922 clinical isolates after 18 to 20 hrs in aerobic condition by CLSI-based broth microdilution assay.
In assay [7] the test system is Acinetobacter baumannii. Nature of the assay: Antibacterial activity against Acinetobacter baumannii NR 17785 clinical isolates after 18 to 20 hrs in aerobic condition by CLSI-based broth microdilution assay.
Another assay relates to Salmonella typhimurium. Nature of the assay: Antibacterial activity against Salmonella typhimurium ATCC 700720 after 18 to 20 hrs in aerobic condition by CLSI-based broth microdilution assay. Particulars: Salmonella enterica subsp. enterica serovar Typhimurium.
The next assay relates to Shigella flexneri. The experiment in a line: Antibacterial activity against Shigella flexneri ATCC 9199 clinical isolates after 18 to 20 hrs in aerobic condition by CLSI-based broth microdilution assay.
Assay [8] has as its system Acinetobacter baumannii. The experiment in a line: Antibacterial activity against Acinetobacter baumannii ATCC 19606 clinical isolates after 18 to 20 hrs in aerobic condition by CLSI-based broth microdilution assay. Particulars: ATCC 19606 = CIP 70.34 = JCM 6841.
The subject of assay [9] is Escherichia coli. Nature of the assay: Antibacterial activity against Escherichia coli ATCC 35150 clinical isolates after 18 to 20 hrs in aerobic condition by CLSI-based broth microdilution assay.
Assay [10] has as its system Klebsiella pneumoniae. The experiment in a line: Antibacterial activity against Klebsiella pneumoniae BAA-1706 clinical isolates after 18 to 20 hrs in aerobic condition by CLSI-based broth microdilution assay.
Assay [11] deals with Klebsiella pneumoniae. The experiment in a line: Antibacterial activity against Klebsiella pneumoniae BAA-1144 clinical isolates after 18 to 20 hrs in aerobic condition by CLSI-based broth microdilution assay.
Assay [12] has as its system Enterobacter cloacae subsp. cloacae. Nature of the assay: Antibacterial activity against Enterobacter cloacae subsp. cloacae ATCC BAA-1143 clinical isolates after 18 to 20 hrs in aerobic condition by CLSI-based broth microdilution assay.
For assay [13], the system named is Salmonella enteritidis. Nature of the assay: Antibacterial activity against Salmonella enteritidis ATCC 14028 clinical isolates after 18 to 20 hrs in aerobic condition by CLSI-based broth microdilution assay. To be noted: Salmonella enterica subsp. enterica serovar Enteritidis.
The next assay concerns Salmonella enterica. Nature of the assay: Antibacterial activity against Salmonella enterica NR-170 clinical isolates after 18 to 20 hrs in aerobic condition by CLSI-based broth microdilution assay.

For the molecule `CO[C@H]1/C=C/O[C@@]2(C)Oc3c(C)c(O)c4c(O)c(c(/C=N/N5CCN(C)CC5)c(O)c4c3C2=O)NC(=O)/C(C)=C\C=C\[C@H](C)[C@H](O)[C@@H](C)[C@@H](O)[C@@H](C)[C@H](OC(C)=O)[C@@H]1C` [RIFAMPIN], the Ratio with Staphylococcus aureus [1] was 7; with Staphylococcus aureus [2], more than 500000.

Take GENTAMICIN: the MIC – broadly, the least concentration at which growth counts as inhibited – in the assay on Pseudomonas aeruginosa is 2 µg/mL; in the assay on Salmonella enteritidis [3], 1 µg/mL; against Acinetobacter baumannii [4], 64 µg/mL; against Acinetobacter baumannii [5], 4 µg/mL; in the assay on Escherichia coli [6] it was 1 µg/mL; against Acinetobacter baumannii [7], more than 64 µg/mL. Besides, the MIC against Salmonella typhimurium is 1 µg/mL; against Shigella flexneri, 1 µg/mL; against Acinetobacter baumannii [8] it was 16 µg/mL; in the assay with Escherichia coli [9], 1 µg/mL; in the assay on Klebsiella pneumoniae [10], 8 µg/mL; against Klebsiella pneumoniae [11] it was 16 µg/mL. The MIC (in assay [12]; with Salmonella enteritidis [13]; with Salmonella enterica) was 1 µg/mL in each case.
